# Shown are actives, neighbours in structure and some others; about 1% of the full set was active somewhere.
# UPR XBP1 act – activators of adaptive arm of unfolded protein response (XBP1); CHO-XBP1 luciferase reporter, IRE1-XBP1 UPR activation, luminescence; percent of tunicamycin response, DMSO as zero; activation, % at 20 µM; actives 0.33% (n = 330,000);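 active = versus positive control, 20 µM dose yields 30% or more activation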;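 note: 100% = tunicamycin at 10 µg/mL and 0% = DMSO only wells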
#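 Signal: luciferase luminescence; Assay system: CHO-XBP1 luciferase reporter cells; Amount: one thousand reporter cells per well; Dosing: 20 µM single concentration, DMSO 1%; Benchmarks: high control tunicamycin 10 µg/mL final, low control DMSO vehicle only; Schedule: 6 h compound exposure at 37 °C, 5% CO2; Evaluation: percent activation relative to tunicamycin reference.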
# T cell modulator – T cell immune modulation candidate; 2C CD8+ T cell-vesicle binding, flow cytometry; stronger effect = lower value; response (vesicle binding), % at 7 µM; actives 0.068% (n = 330,000); AID 2052;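 active = response, share of CD8 T cells binding vesicles, and their 90th percentile fluorescence all below set limits, cut at about 80% in these data, passing the limit was not always enough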;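 note: values below 100% mean blocked vesicle binding to the CD8+ T cells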
#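 Test system: purified 2C TCR transgenic mouse naive CD8+ T cells. Probe or stimulus: QL9-peptide-loaded Drosophila micro-vesicles bearing Ld, ICAM-1 and B7-1. Incubation: binding step 1.5 h, 37 °C, antibody labelling 20 min, ice. Measured by: flow cytometry of vesicle-bound cells.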
# Beta2AR agonist – agonists of human beta-2 adrenergic receptor inducing internalization | P07550 | Am2.2-beta2AR cells, FAP receptor internalization, flow cytometry | response, % (concentration not given with the values) | actives 0.43% (n = 340,000);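 active = response above a set limit, near 3 SD of response in nonfluorescent compounds, cut at about 42% in these data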
# Target sequence (P07550 whole entry, looked up): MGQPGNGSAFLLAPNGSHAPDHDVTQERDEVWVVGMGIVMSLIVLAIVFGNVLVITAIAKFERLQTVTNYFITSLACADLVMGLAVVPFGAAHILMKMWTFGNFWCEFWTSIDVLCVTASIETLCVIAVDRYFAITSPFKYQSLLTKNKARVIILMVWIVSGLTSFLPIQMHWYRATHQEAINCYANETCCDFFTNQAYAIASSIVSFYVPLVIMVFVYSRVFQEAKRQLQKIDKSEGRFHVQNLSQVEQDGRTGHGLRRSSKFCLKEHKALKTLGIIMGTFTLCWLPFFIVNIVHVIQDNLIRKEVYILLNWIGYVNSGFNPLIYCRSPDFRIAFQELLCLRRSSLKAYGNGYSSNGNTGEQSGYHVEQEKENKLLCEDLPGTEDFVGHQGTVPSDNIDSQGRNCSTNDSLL
# UPR CHOP act – apoptotic UPR (CHOP) activation; actives 0.34% (n = 330,000); CHO-CHOP luciferase reporter, luminescence; percent of tunicamycin response over DMSO baseline; activation, % at 10 µM;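 active = at 10 µM dose, activation of 40% or more, normalized to positive control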;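 note: 100% = tunicamycin at 10 µg/mL and 0% = DMSO alone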
#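 System: CHO-CHOP luciferase reporter cell line | Buffer or medium: F12 medium containing 10% fetal bovine serum | Doses: One dose, 10 µM in 0.5% DMSO | Times: 6 h compound exposure at 37 °C after overnight seeding | Signal: Luciferase luminescence | Read-out: % activation vs tunicamycin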
# Active calls of the source: *; i = inactive; · = no result shown.
SMILES,UPR XBP1 act,T cell modulator,Beta2AR agonist,UPR CHOP act
O=C(NC1CCCCC1)c1cc2c(cc1Cl)N1CCCCCC1=NS2(=O)=O,0,·,3,1
CN(C)/N=C1\C(=O)N(CN2CCN(c3ccccc3)CC2)c2ccccc21,1,685,8,-1
COc1ccc(Oc2nc(SC)nc3ccsc23)cc1,2,348,-1,1
O=C(/C=C/Nc1ccc(Nc2ccccc2)cc1)c1cccs1,·,·,50*,·
C/C=C\C=C/C(=O)Nc1cccc(C2=NOC3(C2)C[C@@H](C(N)=O)N(C(=O)[C@H]2CCC(=O)N2)C3)c1 (stereo partly specified),0,609,0,2
Cc1cccn2c(=O)c3cc(C(N)=S)c(=N)n(CCCOC(C)C)c3nc12,2,280,71*,3
COc1ccc(N2C3=C(CC4=C2CC(C)(C)CC4=O)C(=O)CC(C)(C)C3)cc1,-10,313,34,-3
CC(NC(=O)Cn1ncc(Cl)c(Cl)c1=O)C12CC3CC(CC(C3)C1)C2 (stereo unspecified),·,332,112*,·
O=C(O)CCSc1nnc(CNc2ccc(Cl)cc2)n1Cc1ccccc1,0,315,-5,2
Cc1ccc2c(c1)c1ccc3c(c1n2C)C(=O)C=CC3=O,-10,·,93*,-9
COc1ccc(-n2cc(C(=O)O)c(=O)cc2C)cc1,2,268,3,0
Cc1oc2c(c1C(=O)c1ccc(Cl)cc1)C(=O)C(=O)c1ccccc1-2,·,·,63*,·
O=C(c1ccco1)N1CCCC(c2nc3c(nnn3Cc3ccccc3)c(=O)[nH]2)C1 (stereo unspecified),-5,97,8,1
COc1cc(/C=C(\CC(=O)O)c2nc3ccccc3s2)ccc1OCC(=O)Nc1ccccc1F,·,·,1,·
Cc1cc(S(=O)(=O)N2CCCC2)ccc1OCC(=O)NCc1ccccc1,2,330,2,-1
CC(C)(C)c1ccc(-c2cc(C(=O)NNC(=O)Nc3ccccc3)c3ccccc3n2)cc1,1,186,43*,4
COc1ccc(C(=O)c2ccc(Cl)c([N+](=O)[O-])c2)cc1,8,740,48*,4
CC(=O)Nc1ccc(NC(=O)c2cccc(-c3cc4ccccc4oc3=O)c2)cc1,-2,746,-22,3
COc1ccc(Nc2nc(NCc3ccco3)nc(N3CCOCC3)n2)cc1,2,573,5,3
CCOC(=O)c1nc2sc3c(c2c(=O)[nH]1)CCC(C)C3 (stereo unspecified),2,200,56*,0
CCCCC1=CC2=C(c3ccco3)C(=O)C(C)(OC(=O)c3ccc(OC)cc3)C(=O)C2=CN1Cc1ccc(OC)cc1 (stereo unspecified),0,·,·,5
O=[N+]([O-])c1ccc(S(=O)(=O)c2ccccc2)nc1,-8,113,30,-11
CSc1nnc(-c2cccc(NC(=S)NN)c2)o1,-2,561,74*,-1
CCC(=O)N1CCN(c2ccc(NC(=O)c3ccc([N+](=O)[O-])o3)cc2)CC1,·,·,-1,·
CCOC(=O)C1=C(N)n2c(s/c(=C\c3ccco3)c2=O)=C(C(=O)OC(C)C)C1c1ccco1 (stereo unspecified),0,178,65*,-1
SMILES,UPR XBP1 act,T cell modulator,Beta2AR agonist,UPR CHOP act
COCCCNC(=O)C1c2ccccc2Oc2ccccc21,-5,143,-6,1
Cc1cccc(CN2C(=O)/C(=C\c3ccc(C(=O)NCCN4CCOCC4)cc3)Sc3ccccc32)c1,1,421,46*,8
O=C(/C=C/c1c(F)cccc1Cl)Nc1ccncc1,2,449,-1,7
Cc1ccc(OC(=O)COc2ccccc2C)c(-n2nc3ccccc3n2)c1,4,208,1,3
O=C(C1CCCN(S(=O)(=O)c2cnc[nH]2)C1)N(CCc1ccccc1)Cc1ccccc1 (stereo unspecified),-2,392,-4,-2
Cc1cccn2c(=O)c3cc(C(=O)NC4CCCC4)c(=N)n(Cc4ccc(F)cc4)c3nc12,0,282,103*,1
O=C(COC(=O)C1CC2C=CC1C2)NCc1ccc(F)cc1 (stereo unspecified),1,55*,-5,0
Cc1cc(C)n(C(=O)c2sc3cc(F)ccc3c2Cl)n1,0,0.0*,·,1
N=C1C(=O)OCC1c1ccccc1NC(=O)c1ccccc1 (stereo unspecified),-1,144,-2,-1
O=C(NC(=S)Nc1ccc2c(c1)C(=O)c1ccccc1C2=O)c1ccc(F)cc1,41*,87,·,15
